ChEMBL document CHEMBL1122754, “Synthesis and evaluation of (17 alpha,20E)-21-[125I]iodo-19-norpregna-1,3,5(10),20-tetraene-3,17 -diol and (17 alpha,20E)-21-[125I]iodo-11 beta-methoxy-19-norpregna-1,3,5(10),20-tetraene-3,17-diol (17 alpha-(iodovinyl)estradiol derivatives) as high specific activity potential radiopharmaceuticals” (J Med Chem, 1984)
Values joined by “and” are separate entries in the source; they are usually repeats but may differ in a detail not shown here. Identical values can stand only once.

What was measured:
Rattus norvegicus [1] = assay: In vivo distribution of the drug in uterus was determined at 1 hr following injection of five microcurics of the radiolabeled [125 I] compound in rats; type: ADME, organism-based
Method in brief: (§1)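 Immature female Sprague-Dawley rats (20–25 days old) given 3–5 μCi of the ¹²⁵I-radioligand into the femoral vein; killed by cervical dislocation at 1, 2 or 3 h. Uterus blotted free of blood, 10–30-mg samples weighed. Heparinized blood centrifuged, 20-μL plasma samples taken. Gamma counting, dpm by absolute counting method. Expressed as percent dose/gram tissue; uterus/plasma ratio from these values.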

Rattus norvegicus [2] = assay: In vivo distribution of the drug in uterus/plasma was determined at 2 hr following injection of five microcurics of the radiolabeled [125 I] compound in rats; type: ADME, organism-based; method in brief: as §1
Rattus norvegicus [3] = assay: In vivo distribution of the drug in plasma was determined at 3h following injection of five microcurics of the radiolabeled [125 I] compound in rats; type: ADME, organism-based; method in brief: as §1
Rattus norvegicus [4] = assay: In vivo distribution of the drug in plasma was determined at 1 hr following injection of five microcurics of the radiolabeled [125 I] compound in rats; type: ADME, organism-based; method in brief: as §1
Rattus norvegicus [5] = assay: In vivo distribution of the drug in plasma was determined at 2 hr following injection of five microcurics of the radiolabeled [125 I] compound in rats; type: ADME, organism-based; method in brief: as §1
Rattus norvegicus [6] = assay: In vivo distribution of the drug in uterus was determined at 3h following injection of five microcurics of the radiolabeled [125 I] compound in rats; type: ADME, organism-based; method in brief: as §1
Rattus norvegicus [7] = assay: (§2) In vivo distribution of the drug in uterus/plasma was determined at 3h following injection of five microcurics of the radiolabeled [125 I] compound in rats; type: ADME, organism-based; details: other tissue; method in brief: as §1
Rattus norvegicus [8] = species on record: Rattus norvegicus; assay: Specific activity and expressed as Ci/mmol; type: functional
Rattus norvegicus [9] = assay: In vivo distribution of the drug in uterus/plasma was determined at 1 hr following injection of five microcurics of the radiolabeled [125 I] compound in rats; type: ADME, organism-based; method in brief: as §1
Rattus norvegicus [10] = assay: In vivo distribution of the drug in uterus was determined at 2 hr following injection of five microcurics of the radiolabeled [125 I] compound in rats; type: ADME, organism-based; method in brief: as §1
Rattus norvegicus [11] = assay: In vivo effect when coinjected with estradiol (50 ug) in immature rat muscle (after 1 hr); type: functional, Muscle tissue
Rattus norvegicus [12] = assay: In vivo effect when coinjected with estradiol (50 ug) in immature rat liver (after 1 hr); type: functional
Rattus norvegicus [13] = assay: In vivo effect when coinjected with estradiol (50 ug) in immature rat plasma (after 1 hr); type: functional
Rattus norvegicus [14] = assay: as §2; type: ADME, organism-based; details: other tissue; remark: listed apart in the source
Method in brief: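 Female Sprague-Dawley rats aged 20–25 days received 3–5 µCi of the [125I] radioligand via the femoral vein and were killed by cervical dislocation at 1, 2 and 3 h. Uterus was blotted free of blood, and 10–30 mg samples were weighed. Heparinized blood was centrifuged, and 20 µL plasma samples were taken. Samples were gamma-counted, with dpm found by absolute counting. Values are % dose/g, and the uterus/plasma ratio was derived from them.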

Rattus norvegicus [15] = assay: In vivo effect when coinjected with estradiol (50 ug) in immature rat uterus (after 1 hr); type: functional

Row | SMILES | Distribution (Rattus norvegicus [1]) [%] | uterus/plasma ratio (Rattus norvegicus [2]) | Distribution (Rattus norvegicus [3]) [%] | Distribution (Rattus norvegicus [4]) [%] | Distribution (Rattus norvegicus [5]) [%] | Distribution (Rattus norvegicus [6]) [%] | uterus/plasma ratio (Rattus norvegicus [7]) | Specific activity (Rattus norvegicus [8]) | uterus/plasma ratio (Rattus norvegicus [9]) | Distribution (Rattus norvegicus [10]) [%] | Dose (Rattus norvegicus [11]) [%] | Dose (Rattus norvegicus [12]) [%] | Dose (Rattus norvegicus [13]) [%] | uterus/plasma ratio (Rattus norvegicus [14]) | Dose (Rattus norvegicus [15]) [%]
1 | C[C@]12CC[C@@H]3c4ccc(O)cc4CC[C@H]3[C@@H]1CC[C@@]2(O)/C=C/[125I] | 5.89 | 5 | 0.113 | 1.09 | 0.192 | 1.1 | 9.7 | 2200 Ci mM-1 and 2152 Ci mM-1 | 5.5 | 0.96 |  |  |  |  | 
2 | CO[C@H]1C[C@@]2(C)[C@@H](CC[C@@]2(O)/C=C/[125I])[C@@H]2CCc3cc(O)ccc3[C@H]21 | 8.18 | 68.3 | 0.24 | 0.28 | 0.25 | 15.9 |  |  | 29 | 17.2 | 1.29 | 4.52 | 0.34 | 66.3 | 1.25
